Experimental data from ChEMBL document CHEMBL5058577, “EUbOPEN Chemogenomics Library 2 (Multiplex)” (2022).

Test system: U2OS
Assay: Multiplex assay against U2OS
Type: toxicity, cell-based
Conditions: human
In short: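 With compound added, live cells were imaged on a CQ1 microscope at 37°C and 5% CO2; staining with Hoechst33342, BioTracker Green Microtubule Cytoskeleton Dye, MitoTracker Red and Annexin V Alexa Fluor 680 had been done at seeding. The CellPathfinder machine-learning gating scheme split cells into Hoechst high-intensity objects or normal cells, normal cells into healthy, pyknosed or fragmented nuclei, and pyknosed cells into mitotic or apoptotic. The tubulin, mitochondrial-mass and membrane-permeability phenotypes are per cents of healthy-nucleus cells.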

[1] = 12 h, 1 µM, compound concentration 1 uM, replicate 1
[2] = 12 h, 1 µM, compound concentration 1 uM, replicate 2
[3] = 12 h, 10 µM, compound concentration 10 uM, replicate 1
[4] = 12 h, 10 µM, compound concentration 10 uM, replicate 2
[5] = 24 h, 1 µM, compound concentration 1 uM, replicate 1
[6] = 24 h, 1 µM, compound concentration 1 uM, replicate 2
[7] = 24 h, 10 µM, compound concentration 10 uM, replicate 1
[8] = 24 h, 10 µM, compound concentration 10 uM, replicate 2
[9] = 48 h, 1 µM, compound concentration 1 uM, replicate 1
[10] = 48 h, 1 µM, compound concentration 1 uM, replicate 2
[11] = 48 h, 10 µM, compound concentration 10 uM, replicate 1
[12] = 48 h, 10 µM, compound concentration 10 uM, replicate 2

Compound: COc1cccc2c1c(NS(=O)(=O)c1ccc(Cl)s1)nn2Cc1cccc(CNC(=O)C(C)(C)O)c1
- Population Apoptotic (%) [1]: 86%
- Population Fragmented Nuclei (%) [1]: 23%
- Population Healthy Nuclei (%) [1]: 67%
- Population Hoechst High Intensity Objects (%) [1]: 3%
- Population Membrane Permeable-Phenotype (%) [1]: 4%
- Population Mitochondria Different-Phenotype (%) [1]: 1%
- Population Mitotic Cells (%) [1]: 13%
- Population Normal (%) [1]: 96%
- Population Pyknosed Nuclei (%) [1]: 9%
- Population Tubulin-Different-Phenotype (%) [1]: 1%
- Total Cell Count [1]: 261
- Population Apoptotic (%) [2]: 81%
- Population Fragmented Nuclei (%) [2]: 29%
- Population Healthy Nuclei (%) [2]: 64%
- Population Hoechst High Intensity Objects (%) [2]: 6%
- Population Membrane Permeable-Phenotype (%) [2]: 7%
- Population Mitochondria Different-Phenotype (%) [2]: 3%
- Population Mitotic Cells (%) [2]: 18%
- Population Normal (%) [2]: 93%
- Population Pyknosed Nuclei (%) [2]: 5%
- Population Tubulin-Different-Phenotype (%) [2]: 6%
- Total Cell Count [2]: 201
- Population Apoptotic (%) [3]: 76%
- Population Fragmented Nuclei (%) [3]: 26%
- Population Healthy Nuclei (%) [3]: 65%
- Population Hoechst High Intensity Objects (%) [3]: 1%
- Population Membrane Permeable-Phenotype (%) [3]: 6%
- Population Mitochondria Different-Phenotype (%) [3]: 2%
- Population Mitotic Cells (%) [3]: 23%
- Population Normal (%) [3]: 98%
- Population Pyknosed Nuclei (%) [3]: 8%
- Population Tubulin-Different-Phenotype (%) [3]: 4%
- Total Cell Count [3]: 264
- Population Apoptotic (%) [4]: 83%
- Population Fragmented Nuclei (%) [4]: 25%
- Population Healthy Nuclei (%) [4]: 70%
- Population Hoechst High Intensity Objects (%) [4]: 5%
- Population Membrane Permeable-Phenotype (%) [4]: 8%
- Population Mitochondria Different-Phenotype (%) [4]: 3%
- Population Mitotic Cells (%) [4]: 16%
- Population Normal (%) [4]: 94%
- Population Pyknosed Nuclei (%) [4]: 4%
- Population Tubulin-Different-Phenotype (%) [4]: 2%
- Total Cell Count [4]: 140
- Population Apoptotic (%) [5]: 96%
- Population Fragmented Nuclei (%) [5]: 20%
- Population Healthy Nuclei (%) [5]: 70%
- Population Hoechst High Intensity Objects (%) [5]: 1%
- Population Membrane Permeable-Phenotype (%) [5]: 5%
- Population Mitochondria Different-Phenotype (%) [5]: 1%
- Population Mitotic Cells (%) [5]: 3%
- Population Normal (%) [5]: 98%
- Population Pyknosed Nuclei (%) [5]: 8%
- Population Tubulin-Different-Phenotype (%) [5]: 3%
- Total Cell Count [5]: 307
- Population Apoptotic (%) [6]: 90%
- Population Fragmented Nuclei (%) [6]: 28%
- Population Healthy Nuclei (%) [6]: 66%
- Population Hoechst High Intensity Objects (%) [6]: 5%
- Population Membrane Permeable-Phenotype (%) [6]: 8%
- Population Mitochondria Different-Phenotype (%) [6]: 3%
- Population Mitotic Cells (%) [6]: 9%
- Population Normal (%) [6]: 94%
- Population Pyknosed Nuclei (%) [6]: 4%
- Population Tubulin-Different-Phenotype (%) [6]: 6%
- Total Cell Count [6]: 242
- Population Apoptotic (%) [7]: 90%
- Population Fragmented Nuclei (%) [7]: 25%
- Population Healthy Nuclei (%) [7]: 64%
- Population Hoechst High Intensity Objects (%) [7]: 1%
- Population Membrane Permeable-Phenotype (%) [7]: 5%
- Population Mitochondria Different-Phenotype (%) [7]: 3%
- Population Mitotic Cells (%) [7]: 10%
- Population Normal (%) [7]: 98%
- Population Pyknosed Nuclei (%) [7]: 10%
- Population Tubulin-Different-Phenotype (%) [7]: 2%
- Total Cell Count [7]: 304
- Population Apoptotic (%) [8]: 88%
- Population Healthy Nuclei (%) [8]: 68%
- Population Hoechst High Intensity Objects (%) [8]: 5%
- Population Membrane Permeable-Phenotype (%) [8]: 8%
- Population Mitochondria Different-Phenotype (%) [8]: 4%
- Population Mitotic Cells (%) [8]: 11%
- Population Normal (%) [8]: 94%
- Population Pyknosed Nuclei (%) [8]: 5%
- Total Cell Count [8]: 167
- Population Apoptotic (%) [9]: 95%
- Population Fragmented Nuclei (%) [9]: 14%
- Population Healthy Nuclei (%) [9]: 76%
- Population Hoechst High Intensity Objects (%) [9]: 1%
- Population Membrane Permeable-Phenotype (%) [9]: 4%
- Population Mitochondria Different-Phenotype (%) [9]: 1%
- Population Mitotic Cells (%) [9]: 4%
- Population Normal (%) [9]: 98%
- Population Pyknosed Nuclei (%) [9]: 9%
- Population Tubulin-Different-Phenotype (%) [9]: 2%
- Total Cell Count [9]: 463
- Population Apoptotic (%) [10]: 74%
- Population Fragmented Nuclei (%) [10]: 22%
- Population Healthy Nuclei (%) [10]: 68%
- Population Hoechst High Intensity Objects (%) [10]: 7%
- Population Membrane Permeable-Phenotype (%) [10]: 5%
- Population Mitochondria Different-Phenotype (%) [10]: 4%
- Population Mitotic Cells (%) [10]: 25%
- Population Normal (%) [10]: 92%
- Population Tubulin-Different-Phenotype (%) [10]: 5%
- Total Cell Count [10]: 314
- Population Apoptotic (%) [11]: 93%
- Population Fragmented Nuclei (%) [11]: 20%
- Population Healthy Nuclei (%) [11]: 71%
- Population Hoechst High Intensity Objects (%) [11]: 2%
- Population Membrane Permeable-Phenotype (%) [11]: 5%
- Population Mitochondria Different-Phenotype (%) [11]: 2%
- Population Mitotic Cells (%) [11]: 6%
- Population Normal (%) [11]: 97%
- Population Pyknosed Nuclei (%) [11]: 8%
- Population Tubulin-Different-Phenotype (%) [11]: 3%
- Total Cell Count [11]: 413
- Population Apoptotic (%) [12]: 100%
- Population Fragmented Nuclei (%) [12]: 22%
- Population Hoechst High Intensity Objects (%) [12]: 3%
- Population Mitochondria Different-Phenotype (%) [12]: 3%
- Population Mitotic Cells (%) [12]: 0%
- Population Normal (%) [12]: 96%
- Population Pyknosed Nuclei (%) [12]: 5%
- Total Cell Count [12]: 235
